# Results published in ChEMBL document CHEMBL1800057, “Discovery of dual inducible/neuronal nitric oxide synthase (iNOS/nNOS) inhibitor development candidate 4-((2-cyclobutyl-1H-imidazo[4,5-b]pyrazin-1-yl)methyl)-7,8-difluoroquinolin-2(1H)-one (KD7332) part 2: identification of a novel, potent, and selective series of benzimidazole-quinolinone …” (J Med Chem, 2010).
# Key:
# [1] = Plasma clearance in mouse at 3 mg/kg, iv and 10 mg/kg, po; type: ADME, organism-based
# [2] = test system: Liver; assay: Half life in mouse liver microsomes assessed as formation of oxidation product and glucuronide conjugate; type: ADME, Microsome
# In short: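 Mouse liver microsomes run under combined phase I oxidation and phase II glucuronide conjugation; half-life reported in minutes.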
# [3] = AUC in mouse at 3 mg/kg, iv and 10 mg/kg, po; type: ADME, organism-based; conditions: plasma
# [4] = species on record: Homo sapiens; assay: Ratio of IC50 for human eNOS to EC50 for human iNOS
# [5] = target: Nitric oxide synthase 1 (Homo sapiens, UniProt P29475); assay: Inhibition of human nNOS expressed in HEK293 cells assessed as inhibition ionomycin induced nitric oxide production incubated for 24 hrs measured after 18 hrs of ionomycin challenge using 2,3-diaminonaphthalene by fluorescence assay; type: cell-based
# Nitric oxide synthase 1, sequence (P29475 whole entry): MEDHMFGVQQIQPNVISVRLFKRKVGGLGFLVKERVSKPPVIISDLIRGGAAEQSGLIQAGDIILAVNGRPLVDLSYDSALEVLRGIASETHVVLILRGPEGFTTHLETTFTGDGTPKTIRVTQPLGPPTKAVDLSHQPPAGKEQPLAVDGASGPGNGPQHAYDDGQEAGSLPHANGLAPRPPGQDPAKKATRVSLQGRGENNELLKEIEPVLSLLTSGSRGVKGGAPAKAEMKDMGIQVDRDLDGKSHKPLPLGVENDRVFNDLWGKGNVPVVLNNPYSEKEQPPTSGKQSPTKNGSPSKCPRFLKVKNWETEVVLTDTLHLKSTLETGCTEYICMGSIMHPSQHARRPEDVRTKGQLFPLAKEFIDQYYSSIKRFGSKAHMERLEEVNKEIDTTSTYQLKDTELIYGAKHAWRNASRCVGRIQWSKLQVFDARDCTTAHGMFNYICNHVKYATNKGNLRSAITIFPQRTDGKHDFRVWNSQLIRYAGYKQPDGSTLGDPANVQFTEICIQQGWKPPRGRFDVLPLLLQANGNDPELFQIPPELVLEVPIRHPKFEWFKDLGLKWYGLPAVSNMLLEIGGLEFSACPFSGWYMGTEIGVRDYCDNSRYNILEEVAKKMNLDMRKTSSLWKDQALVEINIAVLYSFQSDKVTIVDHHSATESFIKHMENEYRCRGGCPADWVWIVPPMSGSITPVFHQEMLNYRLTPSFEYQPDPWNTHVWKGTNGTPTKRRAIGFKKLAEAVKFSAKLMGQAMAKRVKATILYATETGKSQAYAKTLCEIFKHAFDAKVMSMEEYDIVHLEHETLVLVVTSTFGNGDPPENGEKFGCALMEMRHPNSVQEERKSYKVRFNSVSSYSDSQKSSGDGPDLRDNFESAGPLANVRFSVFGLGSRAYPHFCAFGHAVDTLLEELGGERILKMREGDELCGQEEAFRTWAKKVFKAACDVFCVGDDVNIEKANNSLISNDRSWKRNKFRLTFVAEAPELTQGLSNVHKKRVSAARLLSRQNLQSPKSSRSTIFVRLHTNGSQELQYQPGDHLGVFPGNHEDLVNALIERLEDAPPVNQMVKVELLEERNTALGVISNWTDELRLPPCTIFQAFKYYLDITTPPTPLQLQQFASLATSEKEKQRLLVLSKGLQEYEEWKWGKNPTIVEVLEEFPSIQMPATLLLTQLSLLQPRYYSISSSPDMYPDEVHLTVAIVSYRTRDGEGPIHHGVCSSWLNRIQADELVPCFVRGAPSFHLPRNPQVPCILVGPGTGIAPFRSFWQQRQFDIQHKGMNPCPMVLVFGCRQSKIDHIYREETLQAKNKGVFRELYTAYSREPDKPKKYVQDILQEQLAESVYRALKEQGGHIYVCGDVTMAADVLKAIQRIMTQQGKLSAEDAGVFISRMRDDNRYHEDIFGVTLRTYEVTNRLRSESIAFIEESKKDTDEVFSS
# In short: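 HEK293 cells transfected for 4 h at 37 °C with human nNOS (10 μg) or human eNOS (15 μg) plasmid (Fugene 6, 3:1). Cells replated at 5e5 cells/mL and dosed with compound at once; SEITU (100 μM final) as positive control. After 24 h, cells activated with A23187 (83 nM final) for eNOS or ionomycin (30 μM final) for nNOS. NO read 18 h later as nitrite-DAN fluorescence.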
# [6] = Oral bioavailability in mouse at 10 mg/kg; type: ADME, organism-based; conditions: in vivo
# [7] = Half life in mouse at 3 mg/kg, iv and 10 mg/kg, po; conditions: in vivo
# [8] = target: T1, Cytochrome P450 1A2 (Homo sapiens, UniProt P05177); assay: Inhibition of human CYP1A2 at >100uM; type: ADME
# T1 sequence (P05177 whole entry): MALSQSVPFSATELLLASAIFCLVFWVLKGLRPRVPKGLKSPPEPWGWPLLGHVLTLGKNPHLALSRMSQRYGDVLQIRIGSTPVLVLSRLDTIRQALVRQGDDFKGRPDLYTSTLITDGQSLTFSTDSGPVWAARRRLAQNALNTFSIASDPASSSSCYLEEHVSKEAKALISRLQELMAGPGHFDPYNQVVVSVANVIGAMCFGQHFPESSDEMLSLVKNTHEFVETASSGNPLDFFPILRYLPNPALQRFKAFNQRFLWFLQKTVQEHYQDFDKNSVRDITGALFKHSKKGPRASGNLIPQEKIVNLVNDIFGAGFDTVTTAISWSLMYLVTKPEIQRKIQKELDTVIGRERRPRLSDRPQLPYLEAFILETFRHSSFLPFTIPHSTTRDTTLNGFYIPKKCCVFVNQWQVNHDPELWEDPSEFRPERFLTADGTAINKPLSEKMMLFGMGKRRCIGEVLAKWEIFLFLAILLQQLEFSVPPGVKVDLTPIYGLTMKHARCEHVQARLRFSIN
# [9] = target: T2, Cytochrome P450 2C19 (Homo sapiens, UniProt P33261); assay: Inhibition of human CYP2C19; type: ADME
# T2 sequence (P33261 whole entry): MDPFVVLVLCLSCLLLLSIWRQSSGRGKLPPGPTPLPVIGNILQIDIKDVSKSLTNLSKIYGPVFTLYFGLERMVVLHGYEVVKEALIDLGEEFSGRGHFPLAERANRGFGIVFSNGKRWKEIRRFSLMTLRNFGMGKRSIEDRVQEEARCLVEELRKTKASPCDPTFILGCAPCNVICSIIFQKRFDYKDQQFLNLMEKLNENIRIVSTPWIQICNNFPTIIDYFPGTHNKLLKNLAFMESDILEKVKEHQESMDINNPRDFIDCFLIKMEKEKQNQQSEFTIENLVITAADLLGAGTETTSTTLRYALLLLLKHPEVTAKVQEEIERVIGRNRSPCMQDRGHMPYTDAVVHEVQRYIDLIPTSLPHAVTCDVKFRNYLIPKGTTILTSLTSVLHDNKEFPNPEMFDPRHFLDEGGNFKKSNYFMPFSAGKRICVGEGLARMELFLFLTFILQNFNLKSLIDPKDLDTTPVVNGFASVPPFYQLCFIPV
# [10] = target: T1, Cytochrome P450 1A2; assay: Inhibition of human CYP1A2; type: ADME
# [11] = target: T3, Voltage-gated inwardly rectifying potassium channel KCNH2 (Homo sapiens, UniProt Q12809); assay: Inhibition of human ERG by patch clamp assay
# T3 sequence (Q12809 whole entry): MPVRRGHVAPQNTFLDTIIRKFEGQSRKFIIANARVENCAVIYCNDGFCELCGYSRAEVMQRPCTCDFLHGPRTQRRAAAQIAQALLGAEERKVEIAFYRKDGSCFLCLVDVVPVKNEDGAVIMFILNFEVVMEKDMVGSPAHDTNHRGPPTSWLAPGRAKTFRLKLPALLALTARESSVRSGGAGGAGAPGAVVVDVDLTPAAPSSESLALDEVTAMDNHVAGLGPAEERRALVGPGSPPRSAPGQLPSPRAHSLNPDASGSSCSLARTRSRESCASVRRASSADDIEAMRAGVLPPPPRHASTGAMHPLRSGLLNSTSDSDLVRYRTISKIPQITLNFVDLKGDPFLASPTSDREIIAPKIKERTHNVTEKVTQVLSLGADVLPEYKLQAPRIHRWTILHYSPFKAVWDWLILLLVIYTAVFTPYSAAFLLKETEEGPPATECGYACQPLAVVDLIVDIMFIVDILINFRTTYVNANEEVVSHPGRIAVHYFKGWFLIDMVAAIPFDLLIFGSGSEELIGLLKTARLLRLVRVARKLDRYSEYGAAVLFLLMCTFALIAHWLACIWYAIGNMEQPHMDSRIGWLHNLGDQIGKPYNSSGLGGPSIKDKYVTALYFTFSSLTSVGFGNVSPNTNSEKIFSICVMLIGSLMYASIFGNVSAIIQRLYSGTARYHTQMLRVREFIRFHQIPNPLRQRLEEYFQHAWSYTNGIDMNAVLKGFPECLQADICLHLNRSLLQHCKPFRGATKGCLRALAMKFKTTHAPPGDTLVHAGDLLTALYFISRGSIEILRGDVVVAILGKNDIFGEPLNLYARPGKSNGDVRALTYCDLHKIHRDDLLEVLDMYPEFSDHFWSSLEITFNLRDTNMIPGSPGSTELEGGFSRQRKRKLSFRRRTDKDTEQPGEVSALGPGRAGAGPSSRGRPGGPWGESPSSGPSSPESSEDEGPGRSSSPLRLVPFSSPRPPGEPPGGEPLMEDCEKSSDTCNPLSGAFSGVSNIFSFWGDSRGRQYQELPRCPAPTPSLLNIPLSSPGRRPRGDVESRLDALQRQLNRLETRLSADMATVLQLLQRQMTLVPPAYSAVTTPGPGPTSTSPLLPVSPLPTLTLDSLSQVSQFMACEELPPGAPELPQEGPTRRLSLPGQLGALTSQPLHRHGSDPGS
# [12] = target: T4, Cytochrome P450 3A4 (Homo sapiens, UniProt P08684); assay: Inhibition of human CYP3A4; type: ADME
# T4 sequence (P08684 whole entry): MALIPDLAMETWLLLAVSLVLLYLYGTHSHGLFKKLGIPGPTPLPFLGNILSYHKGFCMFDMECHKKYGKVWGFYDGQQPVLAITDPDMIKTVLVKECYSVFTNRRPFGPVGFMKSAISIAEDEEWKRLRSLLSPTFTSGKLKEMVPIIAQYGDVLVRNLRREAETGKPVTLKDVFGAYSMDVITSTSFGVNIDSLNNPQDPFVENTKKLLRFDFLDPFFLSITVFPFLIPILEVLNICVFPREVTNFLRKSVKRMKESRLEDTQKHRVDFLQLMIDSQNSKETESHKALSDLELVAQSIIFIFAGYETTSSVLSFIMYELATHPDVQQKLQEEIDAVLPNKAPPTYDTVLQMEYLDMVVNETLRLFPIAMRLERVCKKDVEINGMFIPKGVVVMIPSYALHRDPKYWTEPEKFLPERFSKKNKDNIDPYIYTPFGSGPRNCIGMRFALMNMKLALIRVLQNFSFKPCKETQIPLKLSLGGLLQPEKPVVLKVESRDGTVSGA
# [13] = target: T3, Voltage-gated inwardly rectifying potassium channel KCNH2; assay: Inhibition of human ERG at >30 uM by patch clamp assay
# [14] = target: T5, Cytochrome P450 2D6 (Homo sapiens, UniProt P10635); assay: Inhibition of human CYP2D6 at >100 uM; type: ADME
# T5 sequence (P10635 whole entry): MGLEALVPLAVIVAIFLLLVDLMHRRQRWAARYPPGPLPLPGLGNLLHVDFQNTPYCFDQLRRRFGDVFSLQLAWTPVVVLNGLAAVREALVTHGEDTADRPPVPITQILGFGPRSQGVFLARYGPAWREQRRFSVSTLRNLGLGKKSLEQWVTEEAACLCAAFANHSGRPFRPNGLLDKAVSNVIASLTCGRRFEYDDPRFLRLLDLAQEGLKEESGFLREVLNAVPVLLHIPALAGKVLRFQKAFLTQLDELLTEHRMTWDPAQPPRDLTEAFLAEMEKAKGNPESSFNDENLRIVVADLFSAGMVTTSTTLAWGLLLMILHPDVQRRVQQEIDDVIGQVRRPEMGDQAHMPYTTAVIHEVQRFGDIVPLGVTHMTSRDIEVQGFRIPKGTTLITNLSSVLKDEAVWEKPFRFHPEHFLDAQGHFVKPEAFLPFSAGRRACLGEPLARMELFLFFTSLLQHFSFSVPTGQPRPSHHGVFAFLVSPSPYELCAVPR
# [15] = target: T6, Cytochrome P450 2C9 (Homo sapiens, UniProt P11712); assay: Inhibition of human CYP2C9; type: ADME
# T6 sequence (P11712 whole entry): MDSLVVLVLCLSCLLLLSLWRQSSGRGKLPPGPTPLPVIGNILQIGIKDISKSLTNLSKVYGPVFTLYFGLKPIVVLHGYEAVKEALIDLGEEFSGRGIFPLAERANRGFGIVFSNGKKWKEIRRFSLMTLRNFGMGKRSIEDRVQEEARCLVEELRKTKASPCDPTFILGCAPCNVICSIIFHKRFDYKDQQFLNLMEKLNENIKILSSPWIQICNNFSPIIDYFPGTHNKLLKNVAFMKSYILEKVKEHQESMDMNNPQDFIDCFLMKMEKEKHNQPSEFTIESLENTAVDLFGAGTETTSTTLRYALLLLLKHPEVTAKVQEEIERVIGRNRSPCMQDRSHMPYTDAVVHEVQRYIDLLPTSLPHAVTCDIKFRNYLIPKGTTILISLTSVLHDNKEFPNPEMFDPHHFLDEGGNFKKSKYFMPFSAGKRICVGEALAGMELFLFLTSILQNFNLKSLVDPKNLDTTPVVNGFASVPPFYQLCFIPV
# [16] = test system: Mus musculus; assay: Inhibition of LPS-induced iNOS activation in BALB/c mouse assessed as plasma nitrate levels administered via oral gavage before LPS challenge measured after 6 to 8 hrs using 2,3-diaminonaphthalene by fluorescence assay; type: functional
# In short: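 Male BALB/c mice dosed by oral gavage (90% PEG/5% Tween 80/5% PVP + 0.5% w/v CMC) immediately before LPS (10 mg/kg ip in 0.9% NaCl). Mice killed at 6 h. EDTA plasma analysed for nitrate and drug levels; nitrite measured by DAN fluorescence.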
# [17] = target: T4, Cytochrome P450 3A4; assay: Inhibition of human CYP3A4 at >100 uM; type: ADME
# [18] = target: T6, Cytochrome P450 2C9; assay: Inhibition of human CYP2C9 at >60 uM; type: ADME
# [19] = target: T5, Cytochrome P450 2D6; assay: Inhibition of human CYP2D6; type: ADME
# [20] = target: T2, Cytochrome P450 2C19; assay: Inhibition of human CYP2C19 at >60 uM; type: ADME
# [21] = target: T4, Cytochrome P450 3A4; assay: Inhibition of human CYP3A4 at >60 uM; type: ADME
# [22] = Cmax in mouse 10 mg/kg, po; type: ADME, organism-based; parameters: dose 10 mg/kg, route oral; conditions: in vivo
compound,measurement,setting,value
CC(C)Cc1nc2ccccc2n1Cc1cc(=O)[nH]c2c(F)c(F)ccc12,clearance,[1],12 mL/min/kg
same,t1/2,[2],1.83 h
same,AUC,[3],13300 ng·h/mL
same,Ratio EC50,[4],> 263
same,EC50,[5],0.69 µM
same,bioavailability,[6],81%
same,half-life,[7],1.7 h
O=c1cc(Cn2c(C3CCC3)nc3nccnc32)c2ccc(F)c(F)c2[nH]1,clearance,[1],4.5 mL/min/kg
same,inhibition (INH),[8],< 50%
same,EC50,[9],> 38 µM
same,EC50,[10],> 100 µM
same,t1/2,[2],> 2 h
same,EC50,[11],> 30 µM
same,EC50,[12],> 100 µM
same,inhibition (INH),[13],< 50%
same,EC50,[5],0.3 µM
same,bioavailability,[6],62%
same,inhibition (INH),[14],< 50%
same,EC50,[15],> 60 µM
same,ED50,[16],1 mg/kg
same,inhibition (INH),[17],< 50%
same,inhibition (INH),[18],< 50%
same,half-life,[7],2.1 h
same,EC50,[19],> 100 µM
O=c1cc(Cn2c(C3CCC3)nc3nccnc32)c2cccc(F)c2[nH]1,clearance,[1],5.9 mL/min/kg
same,inhibition (INH),[20],< 50%
same,inhibition (INH),[8],< 50%
same,EC50,[9],> 60 µM
same,EC50,[10],> 100 µM
same,t1/2,[2],> 2 h
same,EC50,[12],> 60 µM
same,AUC,[3],25000 ng·h/mL
same,EC50,[5],4.6 µM
same,bioavailability,[6],91%
same,inhibition (INH),[14],< 50%
same,EC50,[15],> 60 µM
same,inhibition (INH),[21],< 50%
same,ED50,[16],1.5 mg/kg
same,Cmax,[22],15000 ng/mL
same,inhibition (INH),[18],< 50%
same,half-life,[7],1.3 h
same,EC50,[19],> 100 µM
CC(C)Cc1nc2nccnc2n1Cc1cc(=O)[nH]c2c(F)c(F)ccc12,clearance,[1],6.1 mL/min/kg
same,inhibition (INH),[20],< 50%
same,inhibition (INH),[8],< 50%
same,EC50,[9],> 60 µM
same,EC50,[10],> 100 µM
same,t1/2,[2],0.783 h
same,EC50,[11],> 30 µM
same,EC50,[12],> 60 µM
same,inhibition (INH),[13],< 50%
same,AUC,[3],11000 ng·h/mL
same,EC50,[5],0.3 µM
same,bioavailability,[6],39%
same,inhibition (INH),[14],< 50%
same,EC50,[15],29 µM
same,inhibition (INH),[21],< 50%
same,ED50,[16],0.5 mg/kg
same,Cmax,[22],3700 ng/mL
same,half-life,[7],6 h
same,EC50,[19],> 100 µM
O=c1cc(Cn2c(C3CC(F)(F)C3)nc3nccnc32)c2cccc(F)c2[nH]1,clearance,[1],6.2 mL/min/kg
same,EC50,[9],27 µM
same,EC50,[10],35 µM
same,t1/2,[2],> 2 h
same,EC50,[12],23 µM
same,AUC,[3],15000 ng·h/mL
same,EC50,[5],3 µM
same,bioavailability,[6],55%
same,inhibition (INH),[14],< 50%
same,EC50,[15],22 µM
same,ED50,[16],3 mg/kg
same,half-life,[7],4 h
same,EC50,[19],> 100 µM
